“And” between values parts separate entries of the source, which are not always exact repeats. Equal entries are not always repeated. “Also recorded” adds a separate entry of the source. Where two headings read alike, the source gives them in different places.
What was measured:
[1] = GSK'254 200 mg QD, treatment-naive people living with HIV-1; cited from earlier work
[2] = tested on: healthy participants and people living with HIV‐1; conditions: short-term administration; cited from earlier work
dogs = conditions: single dose of GSK'254 17 mg kg^−1, cited from earlier work
healthy participants [3] = assay type: in vivo, human
healthy participants [4] = assay: Concentration-QTc analysis; assay type: in vivo, human
In short: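 Part 2: 12-lead ECGs extracted from continuous Holter recordings at baseline (Day −1; −45, −30, −15 min predose Day 1) and on Day 7 predose and 0.5–24 h postdose. ECGs taken before PK blood draws. QTcF by Fridericia. Mixed-effects model of ΔQTcF on plasma test compound concentration, with centred baseline QTcF, treatment and time fixed, and per-participant random slope and intercept.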

[5] = Plasma pharmacokinetics, part 1 sentinel cohort; assay type: in vivo, human
In short: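 Part 1: healthy participants (n = 8) randomised 3:1 to test compound 500 mg or placebo orally once daily for 7 days, given with a moderate-fat meal (~600 cal, 30% fat) 30 min before dosing. Plasma sampled within 40 min predose on Days 1, 5, 6 and 7, and on Day 7 at 0.5–48 h postdose. Validated UHPLC-MS/MS, range 3.00–1000 ng mL−1.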

healthy participants [6] = assay: Safety assessments; assay type: in vivo, human
In short: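 Part 2 healthy participants confined from Day −2 of period 1 to Day 9 of period 4. […] AEs monitored throughout, recording duration, severity, causality and outcome, alongside safety ECGs, laboratory tests, physical examination and vital signs.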

[7] = GSK'254 500 mg QD, 24 h post-dose
[8] = part 2, GSK'254 100 mg (N = 40)

In the case of `C=C(C)[C@@H]1CC[C@]2(NCCN3CCS(=O)(=O)CC3)CC[C@]3(C)[C@H](CC[C@@H]4[C@@]5(C)CC=C(C6=CC[C@@](CF)(C(=O)O)CC6)C(C)(C)[C@@H]5CC[C@]43C)[C@@H]12` [GSK'254], the “Geometric mean Cmax” value [1] is given as 1.86 µg/mL, the Tolerability [2] is given as “generally well tolerated” and the Maximum concentration (dogs; dog) is given as 7960 ng/mL. The QT interval effects (dogs; dogs, telemetry) was “minimal QT interval effects were observed in one dog”, the “Clinically relevant effects on cardiac parameters (QTc prolongation, HR, cardiac conduction)” value (healthy participants [3]; GSK'254 100 mg QD) was “No clinically relevant effects on cardiac parameters; also recorded: No clinically relevant effects on QTc prolongation, HR, or cardiac conduction” and the “Observations of ΔQTcF >30 ms” value (healthy participants [3]; GSK'254 100 mg QD) was “no participants”. The “Outliers in HR changes (HR >100 bpm with a >25% increase in ΔHR)” value (healthy participants [3]; GSK'254 100 mg QD) was “one participant at one time point”, the “Reports of QTcF >450 to ≤480 ms” value (healthy participants [3]; GSK'254 100 mg QD) was “one participant (one time point)” and the “LS mean ΔΔHR, lowest across time points” value (healthy participants [3]; GSK'254 100 mg QD, 0.5 h post-dose, Day 7) was −0.2 (−2.17–1.67) bpm. For the same compound, the “LS mean ΔΔHR, highest across time points” value (healthy participants [3]; GSK'254 100 mg QD, 24 h post-dose, Day 7) was 2.6 (0.70–4.53) bpm, the “ΔΔQTcF, LS mean (90% CI)” value (healthy participants [3]; GSK'254 100 mg QD, Day 7, 0.5 h) was 1.0 (−1.60, 3.59) ms and the “ΔΔQTcF, LS mean (90% CI)” value (healthy participants [3]; GSK'254 100 mg QD, Day 7, 1 h) was 0.6 (−2.06, 3.33) ms. The “ΔΔQTcF, LS mean (90% CI)” value (healthy participants [3]; GSK'254 100 mg QD, Day 7, 2 h) was 1.7 (−1.27, 4.73) ms, the “ΔΔQTcF, LS mean (90% CI)” value (healthy participants [3]; GSK'254 100 mg QD, Day 7, 3 h) was 1.5 (−1.45, 4.51) ms and the “ΔΔQTcF, LS mean (90% CI)” value (healthy participants [3]; GSK'254 100 mg QD, Day 7, 4 h) was 1.0 (−1.59, 3.54) ms. For the same compound, the “ΔΔQTcF, LS mean (90% CI)” value (healthy participants [3]; GSK'254 100 mg QD, Day 7, 4.5 h) was 1.0 (−1.73, 3.82) ms, the “ΔΔQTcF, LS mean (90% CI)” value (healthy participants [3]; GSK'254 100 mg QD, Day 7, 5 h) was 0.2 (−2.44, 2.80) ms and the “ΔΔQTcF, LS mean (90% CI)” value (healthy participants [3]; GSK'254 100 mg QD, Day 7, 6 h) was 1.7 (−1.58, 4.97) ms. The “ΔΔQTcF, LS mean (90% CI)” value (healthy participants [3]; GSK'254 100 mg QD, Day 7, 8 h) was −0.8 (−3.54, 1.90) ms, the “ΔΔQTcF, LS mean (90% CI)” value (healthy participants [3]; GSK'254 100 mg QD, Day 7, 10 h) was 0.2 (−2.30, 2.65) ms and the “ΔΔQTcF, LS mean (90% CI)” value (healthy participants [3]; GSK'254 100 mg QD, Day 7, 12 h) was 0.5 (−2.43, 3.35) ms. For the same compound, the “ΔΔQTcF, LS mean (90% CI)” value (healthy participants [3]; GSK'254 100 mg QD, Day 7, 24 h) was 0.1 (−2.66, 2.76) ms, the “ΔΔQTcF, LS mean (90% CI)” value (healthy participants [3]; GSK'254 100 mg QD, Day 7, […]) was 1.4 (−1.30, 4.13) ms and the “ΔΔQTcF, LS mean (90% CI)” value (healthy participants [3]; GSK'254 100 mg QD, Day 7, pre-dose) was 1.4 (−0.88, 3.77) ms. For the same compound, the “Maximum LS mean ΔΔQTcF” value (healthy participants [3]; GSK'254 100 mg QD, at 2 and 6 h post-dose on Day 7) was 1.7 ms, the “Upper bound of the 90% CI of LS mean ΔΔQTcF” value (healthy participants [3]; GSK'254 100 mg QD, through 24 h post-dose on Day 7) was under 10 ms and the “Observations of ΔQTcF >30 ms” value (healthy participants [3]; GSK'254 500 mg QD) was “two participants (three time points)”. For the same compound, the “Outliers in HR changes (HR >100 bpm with a >25% increase in ΔHR)” value (healthy participants [3]; GSK'254 500 mg QD) was “one participant at one time point”, the “Reports of QTcF >450 to ≤480 ms” value (healthy participants [3]; GSK'254 500 mg QD) was “one participant (one time point)” and the “Largest LS mean ΔΔHR” value (healthy participants [3]; GSK'254 500 mg QD, 10 h post-dose on Day 7) was 5.1 bpm. For the same compound, the “LS mean placebo-corrected change from baseline in PR, lowest across post-dose time points” value (healthy participants [3]; [7]) was −1.8 (−4.00–0.36) ms, the “LS mean placebo-corrected change from baseline in QRS, maximum value” (healthy participants [3]; [7]) was 1.4 ms and the “ΔΔQTcF, LS mean (90% CI)” value (healthy participants [3]; GSK'254 500 mg QD, Day 7, 0.5 h) was 7.2 (4.59, 9.83) ms. The “ΔΔQTcF, LS mean (90% CI)” value (healthy participants [3]; GSK'254 500 mg QD, Day 7, 1 h) was 4.1 (1.34, 6.79) ms, the “ΔΔQTcF, LS mean (90% CI)” value (healthy participants [3]; GSK'254 500 mg QD, Day 7, 2 h) was 6.5 (3.46, 9.55) ms and the “ΔΔQTcF, LS mean (90% CI)” value (healthy participants [3]; GSK'254 500 mg QD, Day 7, 3 h) was 8.1 (5.06, 11.09) ms. For the same compound, the “ΔΔQTcF, LS mean (90% CI)” value (healthy participants [3]; GSK'254 500 mg QD, Day 7, 4 h) was 8.6 (6.03, 11.22) ms, the “ΔΔQTcF, LS mean (90% CI)” value (healthy participants [3]; GSK'254 500 mg QD, Day 7, 4.5 h) was 10.6 (7.75, 13.38) ms and the “ΔΔQTcF, LS mean (90% CI)” value (healthy participants [3]; GSK'254 500 mg QD, Day 7, 5 h) was 9.6 (6.92, 12.24) ms. The “ΔΔQTcF, LS mean (90% CI)” value (healthy participants [3]; GSK'254 500 mg QD, Day 7, 6 h) was 8.6 (5.27, 11.89) ms, the “ΔΔQTcF, LS mean (90% CI)” value (healthy participants [3]; GSK'254 500 mg QD, Day 7, 8 h) was 8.1 (5.34, 10.85) ms and the “ΔΔQTcF, LS mean (90% CI)” value (healthy participants [3]; GSK'254 500 mg QD, Day 7, 10 h) was 8.6 (6.14, 11.15) ms. The “ΔΔQTcF, LS mean (90% CI)” value (healthy participants [3]; GSK'254 500 mg QD, Day 7, 12 h) was 6.0 (3.07, 8.89) ms, the “ΔΔQTcF, LS mean (90% CI)” value (healthy participants [3]; GSK'254 500 mg QD, Day 7, 24 h) was 7.7 (4.94, 10.45) ms and the “ΔΔQTcF, LS mean (90% CI)” value (healthy participants [3]; GSK'254 500 mg QD, Day 7, […]) was 9.2 (6.44, 11.93) ms. The “ΔΔQTcF, LS mean (90% CI)” value (healthy participants [3]; GSK'254 500 mg QD, Day 7, pre-dose) was 7.1 (4.74, 9.46) ms, the “LS mean placebo-corrected change from baseline in PR, highest across post-dose time points” value (healthy participants [3]; GSK'254 500 mg QD, […] post-dose) was 3.2 (0.86–5.57) ms and the “Maximum LS mean ΔΔQTcF” value (healthy participants [3]; GSK'254 500 mg QD, at 4.5 h post-dose on Day 7) was 10.6 ms and 10.6 (7.75–13.38) ms. The “Clinically relevant effects on heart rate or cardiac conduction (PR and QRS intervals)” value (healthy participants [3]; both GSK'254 doses (100 and 500 mg QD)) was “Neither GSK'254 dose had clinically relevant effects on heart rate or cardiac conduction; also recorded: neither GSK'254 dose had a clinically relevant effect on cardiac conduction (PR and QRS intervals) or HR”, the “Treatment effect-specific intercept of the concentration-QTc model” value (healthy participants [4]; Day 7) was 0.61 ms and the “Model-predicted ΔΔQTcF at geometric mean GSK'254 Cmax” value (healthy participants [4]; GSK'254 100 mg) was 2.72 ms. For the same compound, the “Model-predicted ΔΔQTcF at geometric mean GSK'254 Cmax” value (healthy participants [4]; GSK'254 500 mg) was 11.49 ms, the “Estimated population slope of the concentration-QTc model” value (healthy participants [4]; ΔΔQTcF vs GSK'254 plasma concentration, Day 7) was 0.0025 ms per ng mL^−1 and the AUC ([5]; human, plasma, oral, 500 mg) was 68.8 µg·h/mL. For the same compound, the Cmax ([5]; human, plasma, oral, 500 mg) was 4.44 µg/mL, the “Cτ, geometric mean (%CVb)” value ([5]; part 1, GSK'254 500 mg QD 7 days, moderate-fat meal, Day 7, n = 6) was 2080 ng mL^−1 and 2080 (32.4) ng mL^−1 and the Tolerability (healthy participants [6]; both GSK'254 doses, short-term administration, all AEs mild in intensity) was “generally well tolerated”. For the same compound, the “AE: Abdominal pain” value (healthy participants [6]; [8]) was 0 n (%), the “AE: Acne” value (healthy participants [6]; [8]) was 2 (5) n (%) and the “AE: Diarrhea” value (healthy participants [6]; [8]) was 0 n (%). For the same compound, the “AE: Gastrointestinal disorders” value (healthy participants [6]; [8]) was 1 (3) n (%) and the “AE: General disorders and administration site conditions” value (healthy participants [6]; [8]) was 0 n (%).

Source: article PMC10644204 (Pharmacology Research & Perspectives, 2023)
